Results on four molecules are retold here after ChEMBL document CHEMBL1146626, “The stability of pseudopeptides bearing sulfoximines as chiral backbone modifying element towards proteinase K” (Bioorg Med Chem Lett, 2003).

Residues, ends and D or L forms follow the SMILES beside them.

Data set [1] is described as follows: Rate constant for the compound at a substrate concentration of 304 uM was determined. In kind it is ADME. Put shortly:
(§1)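 Substrate incubated at 37 °C with Proteinase K in 30 mM Tris–HCl, 1 mM CaCl2, pH 8.0. Aliquots were taken at several times, snap-frozen in liquid nitrogen and held at -20 °C. Thawed samples went straight onto C-18 RP-HPLC, eluted with water then a gradient to 70% CH3CN. Substrate and cleavage products were tracked by UV at 210 nm against retention times.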

Data set [2] can be described thus: Relativity constant at a substrate concentration of 304 uM. The class given is ADME. Put shortly:
as §1

Data set [3] in a line: Half-life period at a substrate concentration of 304 uM was determined. In kind it is ADME. In short, it runs like this:
as §1

For data set [4], the system named is Proteinase K (Tritirachium album). Description: Amount of proteinase K required to release folin positive amino acids at a substrate concentration of 304 uM.
Data set [5] in a line: Rate constant for the compound at a substrate concentration of 262 uM was determined; No cleavage. The class given is ADME. Put shortly: as §1
The nature of data set [6]: Relativity constant at a substrate concentration of 304 uM.
Data set [7] in a line: Rate constant for the compound at a substrate concentration of 218 uM was determined. In kind it is ADME. In short, it runs like this:
as §1

The nature of data set [8]: Relativity constant at a substrate concentration of 218 uM. In kind it is ADME. Put shortly:
as §1

Data set [9] in a line: Half-life period at a substrate concentration of 218 uM was determined. The class given is ADME. In short, it runs like this: as §1

Turning to `N[C@H](Cc1ccccc1)C(=O)N=[S+]([O-])(CC(=O)N[C@H](Cc1ccccc1)C(=O)O)c1ccccc1` (some centres undefined), the K obs in data set [1] was found to be 2.72 h⁻¹. Also, the Krel in [2] was 0.73. In addition, the half-life (commonly the time in which the quantity being followed falls by half) at 304 µM in data set [3] came out at 15.3 min. In data set [4], the Activity worked out at 30 mAU ml-1.
Consider `N=[S+]([O-])(CC(=O)N[C@@H](Cc1ccccc1)C(=O)O)c1ccccc1` (some centres undefined), for which, in data set [5], the K obs result is recorded as “No cleavage”. In [4], this molecule showed an Activity of 300 mAU ml-1.
`N[C@@H](Cc1ccccc1)C(=O)N=[S+]([O-])(CC(=O)N[C@@H](Cc1ccccc1)C(=O)O)c1ccccc1` (some centres undefined) had a K obs in data set [1] of 3.75 h⁻¹. Besides, the half-life at 304 µM in data set [3] is 11.1 min. For the same molecule, the Krel in data set [6] was 1. Besides, the Activity in data set [4] was 3 mAU ml-1.
For `N[C@@H](Cc1ccccc1)C(=O)N[C@@H](Cc1ccccc1)C(=O)N[C@@H](Cc1ccccc1)C(=O)O` (H-Phe-Phe-Phe-OH), in data set [7], the K obs was 1.11 h⁻¹. In addition, the Krel in [8] was 0.59. The half-life at 218 µM in data set [9] is 37.5 min. The same molecule had an Activity in data set [4] of 1.5 mAU ml-1.
